# MC4R ag barr: human MC4R agonism via beta-arrestin; U2OS MC4R beta-arrestin complementation, luminescence; percent of melanotan II response, DMSO zero; activation, % at 8.9 µM; hit rate 0.98% among 360,000;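 active means activation above a per-plate cutoff, the mean activation of sample wells on that plate plus 3 SD, cut at about 8% in these data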
# Target sequence (P32245 whole entry, looked up): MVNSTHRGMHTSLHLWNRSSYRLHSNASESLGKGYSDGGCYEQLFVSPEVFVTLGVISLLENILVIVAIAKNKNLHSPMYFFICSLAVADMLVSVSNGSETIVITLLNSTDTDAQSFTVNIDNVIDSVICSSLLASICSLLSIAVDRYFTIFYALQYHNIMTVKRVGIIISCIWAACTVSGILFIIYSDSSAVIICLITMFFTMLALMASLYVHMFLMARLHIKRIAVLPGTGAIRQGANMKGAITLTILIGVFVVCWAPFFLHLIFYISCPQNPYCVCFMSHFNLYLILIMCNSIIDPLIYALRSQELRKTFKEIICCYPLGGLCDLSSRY
# MC4R antagonist: human MC4R antagonism in cAMP assay | P32245 | MC4R-expressing cells, MTII-stimulated cAMP, LANCE TR-FRET | inhibition, % at 6.5 µM | hit rate 0.48% among 360,000;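 active means inhibition above its plate's cutoff, the mean of tested wells on that plate plus 3 SD, cut at about 29% in these data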;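 further: 0% = Melanotan II alone and 100% = Melanotan II plus saturating MCL0020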
#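 material = U2OS cells stably expressing human melanocortin 4 receptor (MC4R) | also added = Melanotan II challenge | dosing = single nominal compound dose of 6.5 µM | detection = TR-FRET with Eu-cAMP and labeled anti-cAMP, 671 nm | replication = singlicate | timing = compound 30 min, challenge 1 h, detection 1 h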
# MsrA act: activators of bovine methionine sulfoxide reductase A | purified bovine MsrA, absorbance read-out | hit rate 0.3% among 360,000 | AID 602163 | activation, % at 10.6 µM; in the data active means activation above about 7.5%;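 further: 0% = vehicle and 100% = reference activator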
# MsrA inh: inhibits bovine methionine sulfoxide reductase A; purified bovine MsrA, absorbance read-out; inhibition, % at 15.5 µM; hit rate 0.75% among 360,000; AID 651718; in the data active means inhibition above about 4.5%;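 further: 0% = vehicle wells with enzyme and 100% = reference inhibitor wells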
# MC4R barr conf: human MC4R beta-arrestin agonism confirmation. shares compounds with MC4R ag barr. U2OS MC4R beta-arrestin recruitment, luminescence; scaled DMSO 0%, Melanotan II 100%. activation, % at 8.9 µM. hit rate 31% among 2,400. AID 602192;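 active means mean activation across replicates above the hit cutoff set in the earlier primary screen, cut at about 8% in these data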
# MOR DOR agonist: OPRM1-OPRD1 heterodimer agonism counter-screen; U2OS PathHunter beta-arrestin, beta-gal luminescence; percent of deltorphin B response, DMSO zero; AID 602194; shares compounds with MC4R ag barr; hit rate 5.8% among 2,400; activation, % at 9.2 µM;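 active means mean activation across replicates exceeds the hit threshold derived in the earlier primary screen, cut at about 18% in these data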;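 further: 100% = deltorphin B at 0.9 µM final and 0% = DMSO alone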
# An asterisk follows results filed as active; . = no result shown. Most compounds without a hit are left out; they make up all but 2.3% or so of the library.
SMILES,MC4R ag barr,MC4R antagonist,MsrA act,MsrA inh,MC4R barr conf,MOR DOR agonist
COC(=O)c1ccc(C2C(Oc3ccccc3)C(=O)N2CCc2ccc(F)cc2)cc1 (stereo not drawn),20*,11,-3,0,3,5
Cc1ccc(Nc2cc(=O)oc3ccccc23)c(C)c1,-1,-3,-4,0,.,.
COc1ccc(-c2cc(NC(C)=O)c3ncc(-c4ccccc4)n3c2)c(OC)c1,32*,9,-1,0,37*,2
CC(=O)Nc1cc(-c2ccccc2N(C)C)cn2c(-c3ccccc3)cnc12,18*,6,-3,0,32*,3
CCOc1ccc(Cn2nnc(C(=O)Nc3cc(OC)cc(OC)c3)c2N)cc1,8,6,-2,0,.,.
COc1cccc(-c2cnc3c(NC(C)=O)cc(-c4ccncc4)cn23)c1,5,7,-5,1,.,.
CC(=O)c1cccc(NC(=O)c2cccc3c(-c4cccc(C(N)=O)c4)coc23)c1,20*,25,1,0,6,5
CCCCn1nnnc1C(c1cc2ccccc2o1)N1CCN(C/C=C/c2ccccc2)CC1 (stereo not drawn),.,.,1,0,.,.
Cc1c(CN2CCC(CO)(CCOc3ccccc3)CC2)[nH]c2c(Cl)cccc12,22*,5,-6,0,19*,17
COc1cc(NC(=O)CSc2nc3ccccc3c(=O)n2C)ccc1NC(=O)c1ccco1,14*,20,0,1,0,17
COc1ccc(C(C)=O)cc1COC(=O)c1ccc2c(c1)OCCO2,9.8*,0,-2,0,4,2
O=C(C[n+]1cc(-c2ccccc2)n2c1CCCCC2)c1ccc(Cl)cc1,-3,3,-2,-1,.,.
Cc1cc(C(=O)OCC(=O)NCc2ccccc2)c2ccccc2n1,-2,-1,0,0,.,.
Cc1ccc2nc(NC(=O)CCNS(=O)(=O)c3ccc(Br)s3)sc2c1,14*,4,-3,.,7,7
CCOC(=O)c1cc(NC(=O)CN2CCCC2)cc(C(=O)OCC)c1,1,5,-10,-2,.,.
Cc1ccccc1Cn1ccc(NC(=O)c2cc3nc(-c4ccco4)cc(C(F)(F)F)n3n2)n1,15*,11,2,-1,-1,5
Nc1nonc1-n1nnc(C(=O)N/N=C/c2cccc(Cl)c2)c1CSc1ccc(Cl)cc1,2,10,-9,2,.,.
CC(C)[C@H](NC(=O)Cc1ccccc1)C(=O)OCc1cc(=O)n2c(n1)sc1ccccc12,14*,25,-1,1,2,4
COc1ccc(NC(=O)COC(=O)C2CC(=O)N(c3ccc(OC(C)C)cc3)C2)cc1 (stereo not drawn),-1,22,1,-1,.,.
Cc1c(C(=O)NC2CCCc3ccccc32)oc2ccc(S(=O)(=O)N3CCOCC3)cc12 (stereo not drawn),-1,12,-1,1,.,.
CC(=O)Nc1ccc(Nc2nc3ccccc3nc2NS(=O)(=O)c2ccccc2)cc1,-2,-4,-6,2,.,.
Cc1ccc(CN2CCC(c3cc(-c4ccc(Cl)cc4)n[nH]3)CC2)cc1,10*,2,0,0,19*,10
Cc1cc(Br)ccc1SCC(=O)OC/C(O)=C(\C#N)c1nc2ccccc2[nH]1,12*,20,-3,0,3,2
COc1ccc(C(=O)COC(=O)c2ccc(-n3cnnn3)cc2)c(OC)c1,13*,11,0,0,5,6
CCOc1ccc(-c2cc(C(=O)NCc3ccc(C(F)(F)F)cc3)[nH]n2)c(C)c1,13*,1,-1,-1,1,8
SMILES,MC4R ag barr,MC4R antagonist,MsrA act,MsrA inh,MC4R barr conf,MOR DOR agonist
COc1ccc(/C=N/Nc2cc(C)nc(-n3nc(C)cc3C)n2)cc1,-2,-5,-3,3,.,.
CC(C)OCCCNC(=O)c1cc(-c2cccs2)nc2ccccc12,0,8,-4,1,.,.
CCOC(=O)c1ccc2c(c1)N(Cc1ccccc1C)C(=O)c1ccccc1S2=O (stereo not drawn),-1,22,-3,-2,.,.
COc1ccc(-c2cc(=O)c3ccccc3o2)cc1,-1,4,-4,2,.,.
COc1cccc(-c2nc(C(N)=O)c3[nH]c(=O)n(-c4cccc(Cl)c4)c3n2)c1OC,0,11,-2,2,.,.
Cn1c(=O)[nH]c(=O)c2c1nc(N1CCOCC1)n2CC(O)COc1ccccc1 (stereo not drawn),-3,-2,-1,-1,.,.
CC1CCCCN1CCCNC(=O)c1ccc2c(c1)NC(=O)CN2C (stereo not drawn),0,-6,-4,0,.,.
Cc1cc(OCc2cc(C(=O)NC3CCC3)no2)cc(C)c1Cl,11*,3,-4,.,0,4
CCOC(=O)C1=C(C)N(C)C(=S)NC1c1c(OCC)ccc2ccccc12 (stereo not drawn),21*,-1,-9,0,-1,6
CC(C)Oc1ccc(C(CC(=O)O)c2ccc(F)cc2)cc1 (stereo not drawn),-1,4,-3,-1,.,.
Cc1cc2nc(NCCCO)n(CC(=O)c3cc(C(C)(C)C)c(O)c(C(C)(C)C)c3)c2cc1C,13*,7,-1,1,6,11
Cn1c(C(=O)OCC(=O)NCc2cccs2)cc2sccc21,10*,-17,-14,-1,3,4
Clc1ccccc1-c1cnc2sc(NCc3ccc4c(c3)OCO4)nn12,22*,-5,-3,1,13*,9
CCOC(=O)c1ccc(NC(=O)CSc2nnc(COc3ccccc3)n2C)cc1,11*,-3,-3,0,0,7
CCOC(OCC)c1nc(N)[nH]c(=O)c1CCCCc1ccccc1,-2,-3,4,-1,.,.
Cc1cc(S(=O)(=O)N2CCOCC2)ccc1OCC(=O)Nc1ccc(F)c(Cl)c1,16*,-1,-1,1,-2,4
CCNc1nc(NCC)nc(N/N=C/c2ccc(OC)cc2)n1,0,0,-5,1,.,.
C[C@H](CO)N1C[C@H](C)[C@@H](CN(C)CC2CCCCC2)Oc2ccc(NC(=O)CCN3CCOCC3)cc2C1=O,-1,3,-5,0,.,.
COc1ccc(C(=O)Cn2c(C(=O)/C=C/c3ccccc3)nc3ccccc32)cc1,23*,11,-12,0,9.4*,4
C=CCn1c(SCC(=O)Nc2cc(C)on2)nc2sc3c(c2c1=O)CCCC3,-3,3,-5,0,.,.
O=C(NC1CCCCCC1)c1nc2ncccn2n1,4,-1,0,0,.,.
COC(=O)c1cccc(F)c1C(=O)c1cccc2ccccc12,2,9,-3,1,.,.
COC(=O)COc1ccc(S(=O)(=O)N2CCCCCC2)cc1,-2,7,-3,0,.,.
COc1cc2nc(SCC(N)=O)n(CCC3=CCCCC3)c(=O)c2cc1OC,12*,7,1,2,8.4*,6
Cc1ccc2c(c1)CCCN2C(=O)c1cc(C)on1,-1,5,-4,-1,.,.
CCOC(=O)N1CCN(C(=O)c2ccccc2NC(=O)c2ccc(C(C)(C)C)cc2)CC1,0,-2,-10,0,.,.

# Screens: PubChem BioAssay, The Scripps Research Institute Molecular Screening Center
